# Reference: ChEMBL document CHEMBL4725448, “Substituted Azabicyclo[2.2.1]heptanes as Selective Orexin-1 Antagonists: Discovery of JNJ-54717793” (ACS Med Chem Lett, 2020)
# Tests used:
# [1] = Stability in rat liver microsomes assessed as extraction ratio; format: ADME, Microsome; conditions: read-out: ERH
# Method in brief: (§1)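 Metabolic stability in human or rat liver microsomes, expressed as extraction ratios.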
# [2] = Clearance in rat at 1 mg/kg, iv and 5 mg/kg, po; format: ADME, organism-based; conditions: in vivo
# [3] = Cmax in mouse assessed as NOAEL at 200 mg/kg/day, po measured after immediately administered; format: ADME, organism-based; parameters: route oral, time 13 day, dose 200 mg/kg/day; conditions: in vivo
# [4] = Lipophilicity, logD of the compound at pH 7.4; format: physicochemical; conditions: buffer
# [5] = Ex vivo receptor occupancy at OX1R in Sprague-Dawley rat brain tenia tecta using [3H]SB-674042 labelling at 10 mg/kg, po measured after 6 hrs by autoradiography; format: functional
# Method in brief: (§2)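 Rats received a single oral dose, and OX1R occupancy was measured by ex vivo binding autoradiography in brain tenia tecta sections at 0.5, 2 and 6 h after dosing. Occupancy is expressed as percent. Brain and plasma drug levels (ng/mL) were also sampled at the 0.5 h time point.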
# [6] = Cmax in mouse assessed as NOAEL at 200 mg/kg/day, po administered as repeated dose for 13 days; format: ADME, organism-based; parameters: route oral, dose 200 mg/kg/day, time 13 day; conditions: in vivo
# [7] = AUC (0 to 24 hrs) in mouse assessed as NOAEL at 200 mg/kg/day, po administered as repeated dose for 13 days; format: ADME, organism-based; parameters: route oral, dose 200 mg/kg/day, time 13 day; conditions: in vivo
# [8] = Cmax in dog at 0.5 mg/kg, iv and […], po; format: ADME, organism-based, Canis lupus familiaris; parameters: dose 2.5 mg/kg; conditions: in vivo
# [9] = Clearance in primate; format: ADME; conditions: primates
# [10] = AUC (0 to 24 hrs) in rat assessed as NOAEL at 200 mg/kg/day, po measured after immediately administered; format: ADME, organism-based; parameters: route oral, time 13 day, dose 200 mg/kg/day; conditions: in vivo
# [11] = […] clearance in rat at 1 mg/kg, iv and 5 mg/kg, po; format: ADME, organism-based; conditions: in vivo
# [12] = Dissociation constant, pKa of the compound; format: physicochemical
# [13] = Cmax in rat at 1 mg/kg, iv and 5 mg/kg, po; format: ADME, organism-based; parameters: dose 5 mg/kg; conditions: in vivo
# [14] = Stability in human liver microsomes assessed as extraction ratio; format: ADME, Microsome; conditions: read-out: ERH; method in brief: as §1
# [15] = Cmax in mouse at 1 mg/kg, iv and 5 mg/kg, po; format: ADME, organism-based; parameters: dose 5 mg/kg; conditions: in vivo
# [16] = […] clearance in dog at 0.5 mg/kg, iv and […], po; format: ADME, organism-based, Canis lupus familiaris; conditions: in vivo, dose 2.5 mg/kg
# [17] = Oral bioavailability in rat at 5 mg/kg; format: ADME, organism-based; conditions: in vivo
# [18] = Cmax in rat assessed as NOAEL at 200 mg/kg/day, po administered as repeated dose for 6 days; format: ADME, organism-based; parameters: route oral, dose 200 mg/kg/day, time 6 day; conditions: in vivo
# [19] = Drug concentration in Sprague-Dawley rat plasma at 30 mg/kg, po after 0.5 hrs by LC-MS/MS analysis; format: ADME, organism-based
# Method in brief: (§3)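 Brain and plasma levels (ng/mL) sampled 0.5 h after oral dosing at 10 or 30 mg/kg, alongside the ex vivo tenia tecta occupancy study.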
# [20] = Permeability across apical to basolateral side in MDCK cells; format: ADME, cell-based, Canis lupus familiaris; conditions: dog
# [21] = Ex vivo receptor occupancy at OX1R in Sprague-Dawley rat brain tenia tecta using [3H]SB-674042 labelling at 10 mg/kg, po measured after 0.5 hrs by autoradiography; format: functional; method in brief: as §2
# [22] = Oral bioavailability in primate at 5 mg/kg; format: ADME, organism-based; conditions: primates, in vivo
# [23] = AUC (0 to 24 hrs) in rat assessed as NOAEL at 200 mg/kg/day, po administered as repeated dose for 13 days; format: ADME, organism-based; parameters: route oral, time 13 day, dose 200 mg/kg/day; conditions: in vivo
# [24] = Volume of distribution at steady state in rat at 1 mg/kg, iv and 5 mg/kg, po; format: ADME, organism-based; conditions: in vivo, read-out: Vdss
# [25] = Volume of distribution at steady state in mouse at 1 mg/kg, iv and 5 mg/kg, po; format: ADME, organism-based; conditions: in vivo, read-out: Vdss
# [26] = […] clearance in nonhuman primate; format: ADME; conditions: primates
# [27] = Stability in dog liver microsomes assessed as extraction ratio; format: ADME, Canis lupus familiaris, Microsome; conditions: read-out: ERH
# [28] = Drug concentration in Sprague-Dawley rat brain at 30 mg/kg, po after 0.5 hrs by LC-MS/MS analysis; format: ADME, organism-based; conditions: read-out: Ct; method in brief: as §3
# Orexin receptor type 2 = biological target: T1, Orexin receptor type 2 (Homo sapiens, UniProt O43614); experiment: Binding affinity to human OX2R
# T1 sequence (O43614 whole entry): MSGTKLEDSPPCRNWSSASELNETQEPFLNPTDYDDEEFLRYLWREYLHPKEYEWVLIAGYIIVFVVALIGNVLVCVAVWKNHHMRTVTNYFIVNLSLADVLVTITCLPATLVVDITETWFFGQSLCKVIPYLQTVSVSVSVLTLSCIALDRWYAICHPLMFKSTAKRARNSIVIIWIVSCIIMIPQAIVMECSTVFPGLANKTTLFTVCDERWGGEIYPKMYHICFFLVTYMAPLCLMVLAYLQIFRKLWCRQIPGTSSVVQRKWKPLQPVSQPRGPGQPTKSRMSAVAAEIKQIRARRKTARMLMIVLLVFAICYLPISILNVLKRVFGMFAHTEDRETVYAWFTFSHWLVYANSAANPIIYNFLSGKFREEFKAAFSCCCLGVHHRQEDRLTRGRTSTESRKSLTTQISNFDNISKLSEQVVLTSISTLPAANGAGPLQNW
# [29] = Cmax in rat assessed as NOAEL at 200 mg/kg/day, po administered as repeated dose for 13 days; format: ADME, organism-based; parameters: route oral, time 13 day, dose 200 mg/kg/day; conditions: in vivo
# [30] = AUC (0 to 24 hrs) in rat assessed as NOAEL at 200 mg/kg/day, po administered as repeated dose for 6 days; format: ADME, organism-based; parameters: route oral, time 6 day, dose 200 mg/kg/day; conditions: in vivo
# [31] = Oral bioavailability in dog at […]; format: ADME, organism-based, Canis lupus familiaris; conditions: in vivo, dose 2.5 mg/kg
# [32] = Drug concentration in Sprague-Dawley rat plasma at 10 mg/kg, po after 0.5 hrs by LC-MS/MS analysis; format: ADME, organism-based; method in brief: as §3
# [33] = Ex vivo receptor occupancy at OX1R in po dosed rat tenia tecta after 60 mins; format: functional, organism-based; conditions: 1 h
# [34] = Cmax in human at 50 mg/day; format: ADME; parameters: dose 50 mg
# [35] = Permeability across basolateral to apical side in MDCK cells; format: ADME, cell-based, Canis lupus familiaris; conditions: dog
# [36] = AUC (0 to 24 hrs) in mouse assessed as NOAEL at 200 mg/kg/day, po measured after immediately administered; format: ADME, organism-based; parameters: route oral, dose 200 mg/kg/day, time 13 day; conditions: in vivo
# [37] = Protein binding in rat plasma assessed as free fraction; format: ADME, cell-free
# [38] = Cmax in rat assessed as NOAEL at 250 mg/kg, po administered as repeated dose for 5 days; format: ADME, organism-based; parameters: route oral, dose 250 mg/kg, time 5 day; conditions: in vivo
# [39] = […] clearance in mouse at 1 mg/kg, iv and 5 mg/kg, po; format: ADME, organism-based; conditions: in vivo
# [40] = Cmax in rat assessed as NOAEL at 200 mg/kg/day, po measured after immediately administered; format: ADME, organism-based; parameters: route oral, dose 200 mg/kg/day, time 13 day; conditions: in vivo
# [41] = Clearance in mouse at 1 mg/kg, iv and 5 mg/kg, po; format: ADME, organism-based; conditions: in vivo
compound,measurement,setting,value
O=C(c1cccc(F)c1-c1ncccn1)N1[C@@H]2CC[C@H]1[C@H](Nc1cnc(C(F)(F)F)cn1)C2,hepatic extraction ratio,[1],0.31
same,clearance,[2],17 mL/min/kg
same,Cmax,[3],32900 ng/mL
same,logD,[4],2.18
same,Activity,[5],17%
same,Cmax,[6],24800 ng/mL
same,AUC at 312 h,[7],84100 ng·h/mL
same,Cmax,[8],2240 ng/mL
same,clearance,[9],14 mL/min/kg
same,AUC at 312 h,[10],386000 ng·h/mL
same,clearance,[11],17 mL/min/kg
same,pKa,[12],< 2
same,Cmax,[13],1370 ng/mL
same,hepatic extraction ratio,[14],< 0.3
same,Cmax,[15],1500 ng/mL
same,clearance,[16],4.8 mL/min/kg
same,bioavailability,[17],119%
same,Cmax,[18],8800 ng/mL
same,concentration at 0.5 h,[19],4960 ng/mL
same,Papp A→B,[20],1.95 ×10⁻⁶ cm/s
same,Activity,[21],70%
same,bioavailability,[22],22%
same,AUC at 312 h,[23],36200 ng·h/mL
same,Vd,[24],1.4 L/kg
same,Vd,[25],1.1 L/kg
same,CLint scaled,[26],13 mL/min/kg
same,hepatic extraction ratio,[27],< 0.3
same,concentration at 0.5 h,[28],687 ng/mL
same,Ki,Orexin receptor type 2,700 nM
same,Cmax,[29],6980 ng/mL
same,AUC at 144 h,[30],62000 ng·h/mL
same,bioavailability,[31],48%
same,concentration at 0.5 h,[32],1190 ng/mL
same,EC50,[33],0.085 µg/mL
same,ED50,"[33]; po, time 60 min",1.3 mg/kg
same,Cmax,[34],537 ng/mL
same,Papp B→A,[35],64.4 ×10⁻⁶ cm/s
same,AUC at 312 h,[36],225000 ng·h/mL
same,fraction unbound,[37],0.23
same,Cmax,[38],15000 ng/mL
same,clearance,[39],29 mL/min/kg
same,Cmax,[40],30900 ng/mL
same,clearance,[41],21 mL/min/kg
